22 molecules from ChEMBL document CHEMBL4732130, “Synthesis and characterization of 1,2,4-triazolo[1,5-a]pyrimidine-2-carboxamide-based compounds targeting the PA-PB1 interface of influenza A virus polymerase” (Eur J Med Chem, 2021) can be followed below.

SMILES strings stand for the structures. In brackets after ≈: the same amount, converted by molar mass. Several values for one entry are separate records, joined by “and”; a condition that tells them apart may be missing. Identical values can stand only once.

The subject of one data set is Influenza A virus. Briefly: Antiviral activity against Influenza A virus A/PR/8/34 (H1N1) infected in MDCK cells assessed as reduction in plaque formation treated 1 hr post viral infection and measured after 48 hrs post-infection by toluidine blue staining based plaque reduction assay. The data set is classed as functional, organism-based. The following applies: A/Puerto Rico/8/1934(H1N1).

Data set [1] can be described thus: Cytotoxicity in dog MDCK cells assessed as reduction in cell viability incubated for 24 to 120 hrs by MTT assay. The data set is classed as cell-based, Canis lupus familiaris. The following applies: time 24-120 hrs. (In general: Tetrazolium dyes change colour on reduction, which living cells bring about.)
Data set [2] can be described thus: Inhibition of Influenza A virus 6His-tagged PA (239 to 716 residues)/GST-tagged PB1 (1 to 25 residues) expressed in Escherichia coli BL21 pLysS protein-protein interaction using 3,3',5,5'tetramethylbenzedine as substrate by ELISA. A general note: In an ELISA, binding on a coated surface is turned into a signal by an enzyme label.
A further data set has as its system MDCK. Briefly: (§1) Cytotoxicity against dog MDCK cells assessed as reduction in cell viability incubated for 48 hrs by MTT assay. In kind it is cell-based, Canis lupus familiaris. The following applies: mdck, 48 h. The essentials:
(§2)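 MDCK cells seeded at 2 × 10^4/well and grown 24 h, then given serial compound dilutions in DMEM with 10% FBS (DMSO control) for 48 h at 37 °C. MTT (5 mg/mL stock) added for 4 h, cells solubilised overnight, OD read at 620 nm. […] Mean ± SD of ≥3 independent experiments in duplicate.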

Data set [3] is described as follows: Protein binding in human plasma assessed as unbound fraction at 5 uM incubated for 4 hrs by UPLC/MS-MS based rapid equilibrium dialysis method. In kind it is ADME, cell-free. The procedure, abridged:
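Compound at 5 µM in human plasma, dialysed against buffer by rapid equilibrium dialysis for 4 h at 37 °C. Chamber aliquots matrix-matched, precipitated with acetonitrile, and quantified by UPLC-MS/MS peak areas.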
Background: In equilibrium dialysis free small molecules cross a membrane that holds back macromolecules.

A short description of data set [4]: Equilibrium solubility of the compound in phosphate buffer at pH 7.4 incubated for 2 hrs. In kind it is physicochemical. The following applies: for solubility: buffer, pH 7.4, 2 h, 2 h; for solubility thermodynamic at 2 h: phosphate buffer, pH 7.4.
Data set [5] can be described thus: Metabolic stability in human liver microsomes assessed as compound remaining at 10 uM preincubated for 5 mins followed by NADPH addition and measured after 60 mins by LC-MS/MS analysis. In kind it is ADME, Microsome. The following applies: time 65 min, read-out: Stabilty. The procedure, abridged:
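Compound at 10 µM preincubated 5 min at 37 °C with human liver microsomes (1 mg/mL) in 0.1 M phosphate, pH 7.4. Reaction started with 2 mM NADPH. Samples taken at 0, 10, 20, 40 and 60 min, quenched in cold acetonitrile containing labetalol internal standard, and centrifuged. Analysed by LC-MS/MS (Q-TOF) for percent unchanged compound and metabolites. Half-life and intrinsic clearance estimated.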

The target of data set [6] is RNA-directed RNA polymerase (Influenza A virus (strain A/Puerto Rico/8/1934 H1N1), UniProt P03428+P03431+P03433). Briefly: Inhibition of RdRP activity in Influenza A virus A/PR/8/34 (H1N1) infected in HEK293T cells co-transfected with NP/PA/PB1/PB2/pPolI-Flu-ffLuc/pRL-SV40 incubated for 24 hrs by minireplicon based dual luciferase assay. The data set is classed as cell-based, Influenza A virus (A/Puerto Rico/8/1934(H1N1)). The procedure, abridged: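 HEK293T cells (2 × 10^5/well) plated overnight, then calcium-phosphate transfected with PB1, PB2, PA and NP plasmids (100 ng each), pPolI-Flu-ffLuc reporter (50 ng; WSN segment 8 noncoding ends) and pRL-SV40 (50 ng), with compound or DMSO present. Medium replaced at 5 h with compound-containing DMEM. Dual luciferase read at 24 h. Firefly normalised to Renilla, DMSO set as 100% polymerase activity.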

Data set [7] in a line: as §1. In kind it is cell-based, Canis lupus familiaris. The following applies: MDCK cells. The essentials: as §2

As for `COc1ccc(C(=O)Nc2nc3n(n2)C(c2ccccc2)C=C(C)N3)cc1` (stereo not given), in the data set on Influenza A virus, the EC50 was more than 100 µM. Besides, the CC50 in data set [1] was more than 250 µM.

In the case of `Cc1cc(-c2ccccc2)n2nc(C(=O)Nc3sc(C)c(C)c3C(N)=O)nc2n1`, the 50% inhibitory concentration (IC50) in data set [2] is more than 200 µM. Moreover, the half-maximal cytotoxic concentration (CC50) with MDCK is more than 250 µM. Further, in the data set with Influenza A virus, the EC50 was more than 50 µM.

`Cc1cc(-c2ccccc2)n2nc(C(=O)Nc3c(C(N)=O)sc4ncccc34)nc2n1` had an IC50 in data set [2] of 3.3 µM. In addition, the CC50 with MDCK is more than 250 µM. Also, in the data set with Influenza A virus, the EC50 is more than 100 µM.

For `Cc1cc(-c2ccccc2)nc2nc(C(=O)Nc3ccccc3C(N)=O)nn12`, in [3], the Fu worked out at 22.45%. This molecule displayed an IC50 in data set [2] of 7 µM. Moreover, the CC50 in the data set with MDCK is more than 250 µM. Besides, the solubility in [4] was 82.2 uM and 30.6 ug ml-1. Besides, in [5], the remaining at 1 h, 10 µM worked out at 76%. For the same molecule, the EC50 with Influenza A virus came to 31 µM; in data set [6] it was 5.8 µM.

Take `Cc1cc(-c2ccccc2)nc2nc(C(=O)Nc3ccsc3C(N)=O)nn12`: the IC50 in data set [2] amounted to 50 µM. The CC50 in the data set with MDCK turned out to be 240 µM. Moreover, in the data set on Influenza A virus, the EC50 was more than 100 µM.

On to `Cc1cc(-c2ccccc2)n2nc(C(=O)Nc3sc4c(c3C(=O)Nc3ccccn3)CCCCC4)nc2n1`, for which the IC50 in [2] is 23 µM. Moreover, the cytotoxic concentration (CC50) in the data set with MDCK is more than 250 µM. Moreover, in the data set on Influenza A virus, the EC50 worked out at 48 µM.

`Cc1cc(-c2ccccc2)nc2nc(C(=O)Nc3c(C(N)=O)sc4ncccc34)nn12`: in data set [2], the IC50 was more than 200 µM. Besides, in the data set with MDCK, the CC50 is 51 µM. Besides, in the data set with Influenza A virus, the EC50 came out at 43 µM.

Take `Cc1cc(-c2ccccc2)n2nc(C(=O)Nc3c(C(N)=O)sc4ccccc34)nc2n1`: in [2], the IC50 is more than 200 µM. Moreover, the CC50 in the data set on MDCK was more than 250 µM. Further, the EC50 in the data set with Influenza A virus was 22 µM.

With `Cc1cc(-c2ccccc2)nc2nc(C(=O)Nc3sc4c(c3C(=O)O)CCCCC4)nn12`, the IC50 in [2] came to 18 µM. Besides, in the data set with MDCK, the CC50 is more than 250 µM. Also, the EC50 in the data set on Influenza A virus is 70 µM.

In data set [2], `Cc1cc(-c2ccccc2)n2nc(C(=O)Nc3sc4c(c3C(N)=O)CCCC4)nc2n1` returned an IC50 of 15 µM. Besides, the CC50 with MDCK is more than 250 µM. Further, the EC50 in the data set with Influenza A virus amounted to 32 µM.

For the molecule `Cc1cc(-c2ccccc2)n2nc(C(=O)Nc3c(C(N)=O)sc4c3CCCCC4)nc2n1`, the IC50 in data set [2] is more than 200 µM. The CC50 with MDCK is 90 µM. Further, the EC50 in the data set on Influenza A virus was more than 50 µM.

As to `Cc1cc(-c2ccccc2)n2nc(C(=O)Nc3sc4c(c3C(=O)O)CCCCC4)nc2n1`, in data set [2], half-maximal inhibition (IC50) was put at 19 µM. The CC50 in the data set with MDCK was more than 250 µM. Further, the EC50 with Influenza A virus is 50 µM.

The molecule `Cc1cc(-c2ccccc2)n2nc(C(=O)Nc3sc4c(c3C(N)=O)CCC4)nc2n1` had an IC50 in [2] of 6.2 µM. Also, the CC50 in the data set on MDCK was more than 250 µM. In addition, the EC50 in the data set on Influenza A virus was determined as 22 µM.

In turn, `Cc1cc(-c2ccccc2)n2nc(C(=O)Nc3ccccc3C(N)=O)nc2n1` gave a concentration for half-maximal inhibition (IC50) in data set [2] of 11 µM. Besides, the CC50 in the data set on MDCK is more than 250 µM. Also, the solubility in [4] was 17.6 uM and 6.55 ug ml-1. For the same molecule, the EC50 in the data set with Influenza A virus is more than 100 µM.

Molecule `Cc1cc(-c2ccccc2)n2nc(C(=O)Nc3sc4ccccc4c3C(N)=O)nc2n1` gave an IC50 in data set [2] of more than 200 µM. Further, in the data set on MDCK, the CC50 is more than 250 µM. Further, the half-maximal effective concentration (EC50) in the data set with Influenza A virus is 49 µM.

`Cc1cc(-c2ccccc2)n2nc(C(=O)Nc3nc4ccccc4s3)nc2n1`: it took 21 µM to reach half-maximal inhibition in data set [2] (IC50). In the data set on MDCK, the 50% cytotoxic concentration (CC50) was more than 250 µM. In the data set on Influenza A virus, the EC50 was more than 50 µM.

For `CCC1CCc2c(sc(NC(=O)c3nc4nc(C)cc(-c5ccccc5)n4n3)c2C(N)=O)C1` (stereo not given), the IC50 in data set [2] was more than 200 µM. Further, the CC50 in the data set with MDCK was more than 250 µM. In the data set with Influenza A virus, the EC50 is 15 µM.

Molecule `Cc1cc(-c2ccccc2)nc2nc(C(=O)Nc3nc4ccccc4s3)nn12` had an IC50 in [2] of more than 200 µM. In addition, the CC50 in the data set with MDCK is 233 µM.

`Cc1cc(-c2ccccc2)n2nc(C(=O)Nc3ccsc3C(N)=O)nc2n1` returned a half-maximal inhibitory concentration (IC50) in [2] of 31 µM. Further, in data set [7], the CC50 at 48 h was determined as 250 µM. Moreover, the EC50 in the data set with Influenza A virus came to 43 µM.

In turn, `COc1cc2nc(N3CCN(C(=O)c4ccco4)CC3)nc(N)c2cc1OC` [PRAZOSIN] came in with a thermodynamic solubility at 2 h in [4] of 62.8 µM (≈ 24.1 µg/mL). This lies in the double-digit micromolar range.

`CC(=O)[C@H]1CC[C@H]2[C@@H]3CCC4=CC(=O)CC[C@]4(C)[C@H]3CC[C@]12C` [PROGESTERONE] gave a thermodynamic solubility at 2 h in data set [4] of 6.5 µM (≈ 2.04 µg/mL).

`NC(=O)c1ncn([C@@H]2O[C@H](CO)[C@@H](O)[C@H]2O)n1` [RIBAVIRIN]: the CC50 at 48 h in data set [7] is more than 250 µM. Moreover, the EC50 with Influenza A virus stood at 10 µM; in data set [6], 24 µM.

As a reminder, the EC50 is the concentration giving half of the maximal effect. For orientation: CC50 means the concentration that lowers cell viability or growth by half. As usually defined, the IC50 is the point on the concentration scale where inhibition reaches its midpoint. Low readings indicate higher potency, high ones lower potency. Usually solubility stands for how much of the substance goes into solution per volume. As a reminder, the thermodynamic solubility is solubility found after equilibrating the solid with the medium.
